Source: PubChem
GRK2 aptamer HTS: blocks RNA aptamer binding to human GRK2 | 0.59% of 330,000 active | AID 488847 | P25098 | inhibition of aptamer binding, % at 10 µM | bead flow cytometry, FAM-aptamer displacement from GRK2;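 active means inhibition of aptamer binding above 40%, roughly 3 SD of noise, on plates passing a quality check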;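 further: median bead fluorescence of bound FAM aptamer so fluorescent compounds give negative values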
Target sequence (P25098 whole entry, looked up): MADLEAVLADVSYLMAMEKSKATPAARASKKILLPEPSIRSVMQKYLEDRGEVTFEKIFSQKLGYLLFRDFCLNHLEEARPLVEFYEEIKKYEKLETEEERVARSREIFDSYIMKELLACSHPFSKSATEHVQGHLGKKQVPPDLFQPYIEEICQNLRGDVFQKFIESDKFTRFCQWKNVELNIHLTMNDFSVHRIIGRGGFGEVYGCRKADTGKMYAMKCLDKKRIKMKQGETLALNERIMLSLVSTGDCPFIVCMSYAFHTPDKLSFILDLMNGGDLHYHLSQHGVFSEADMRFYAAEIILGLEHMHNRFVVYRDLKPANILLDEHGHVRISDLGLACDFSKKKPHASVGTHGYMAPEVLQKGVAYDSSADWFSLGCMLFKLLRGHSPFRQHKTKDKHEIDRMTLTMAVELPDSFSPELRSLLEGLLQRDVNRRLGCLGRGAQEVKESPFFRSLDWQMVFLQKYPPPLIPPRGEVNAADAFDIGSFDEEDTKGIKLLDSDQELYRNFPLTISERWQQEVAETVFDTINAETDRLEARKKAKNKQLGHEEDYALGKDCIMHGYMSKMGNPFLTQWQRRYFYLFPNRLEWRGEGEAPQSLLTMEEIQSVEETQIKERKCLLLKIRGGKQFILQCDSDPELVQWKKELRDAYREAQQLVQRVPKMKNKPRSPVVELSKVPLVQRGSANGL
HCV core dimer: blocks dimerization of HCV core protein; 0.33% of 300,000 active; inhibition, % at 5 µM; TR-FRET GST/Flag-core106 dimerization, 1536-well;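 active means inhibition above the mean of all tested compounds plus 3 SD, set per screening campaign, cut at about 45% in these data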
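Assay system: tagged HCV core106 pair (GST and Flag); medium: KF-containing HEPES buffer, pH 7.45, DTT, CHAPS, BSA; also added: Eu donor and XL665 acceptor anti-tag antibodies; dosing: 5 µM single dose; timing: compound-protein-antibody incubation 4 h at 22.5 °C; signal: TR-FRET 671 and 617 nm emission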
DAGLB inhibitor: diacylglycerol lipase beta (human) inhibition | inhibition, % at 5.17 µM | HEK293T DAGLB membrane lysate, EnzChek fluorogenic substrate | 0.059% of 340,000 active; in the data active means inhibition above about 34%
NS3 helicase inh: blocks Hepatitis C virus NS3 helicase unwinding | NS3 helicase DNA unwinding, Cy5 molecular beacon fluorescence | inhibition, % at 10.9 µM | 0.56% of 290,000 active;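 active means inhibition above the mean of all tested compounds plus 3 SD, set per campaign, cut at about 35% in these data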
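Control set: DMSO versus 110 µM thioflavine S; Material: NS3 helicase fragment of HCV; Measured by: Cy5 fluorescence at 0 and 60 min, beacon hairpin quenching; Read-out basis: percent inhibition from t60/t0 fluorescence ratio; Times: reaction time 60 min, 25 °C; Repeats: single replicate; Compound dosing: single dose, 10.9 µM nominal final, DMSO 0.8% final.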
GPR7 antag: blocks human GPR7 receptor signaling. inhibition, % at 4.4 µM. AID 1861. GPR7-expressing cells, fluorescence antagonist assay. 1.1% of 290,000 active. P48145; in the data active means inhibition above about 16%, passing the limit was not always enough;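 further: cells stimulated with the agonist NPW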
FID counter: counter-screen for HCV NS3 helicase inhibitors: DNA intercalator displacement. DNA fluorescent intercalator displacement, fluorescence. inhibition, % at 7.9 µM. 0.17% of 290,000 active; in the data active means inhibition above about 37%;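 further: higher means more ethidium bromide displaced from hairpin DNA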
GPR7 antag conf: confirmation of human GPR7 antagonists. AID 1952. GPR7-expressing cells, calcium fluorescence antagonist mode. inhibition, % at 4.4 µM. shares compounds with GPR7 antag. 52% of 2,400 active; in the data active means inhibition above about 24%;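 further: stimulated with the GPR7 agonist NPW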
MCHR1 antagonist: antagonizes human MCHR1, a GPR7 antagonist counter-screen. shares compounds with GPR7 antag. MCHR1-expressing cells, fluorescence antagonist assay. inhibition, % at 4.4 µM. 62% of 2,400 active; in the data active means inhibition above about 22%
Each line names hits and unclear results; the compound was inactive in the other large screens (follow-up assays come after a bar, where shown). This is a sample that favours compounds with a hit; in the whole collection about 2.2% have one here.

c1ccc(CN(Cc2ccccc2)c2nn[nH]n2)cc1	none
Cc1cccc(N=C2NC(=O)/C(=C/c3cccn3C)S2)c1	none
CCCN(CCC)C1=CC(=[N+]2CCCC2)CC(C)(C)C1	GPR7 antag 52 | GPR7 antag conf 58 | MCHR1 antagonist 51
O=C(O)c1ccc2ncc(NC(=O)c3ccc(F)cc3)c(=O)n2c1	none
CSc1ncccc1C(=O)N1CCCC(Nc2ccc(C)c(C)c2)C1 (centres undefined)	none (no result: HCV core dimer)
Cc1cc(OCCN2CCOCC2)ccc1Cl	none
Cc1ccc(NC(=O)C2CCN(S(=O)(=O)c3ccc(N4CCCC4=O)cc3)CC2)cc1Cl	GPR7 antag 38.5 | GPR7 antag conf 52.4 | MCHR1 antagonist 61.3
CCOC(=O)c1cnc(-n2nc(C)cc2C)nc1NC1CCCCC1	GPR7 antag 28 | GPR7 antag conf 77 | MCHR1 antagonist 73
Cn1c(Cc2ccccc2)nnc1SCC(=O)NC1CCCC1	GPR7 antag 39 | GPR7 antag conf inactive | MCHR1 antagonist inactive
N#Cc1c(NC(=O)CSc2nnc(-c3ccccc3)o2)sc2c1CCCC2	none
CC(=O)c1ccc(N2CCN(S(=O)(=O)c3ccc4c(c3)CC(=O)N4)CC2)cc1	none
O=C(COC(=O)c1cc(S(=O)(=O)N2CCOCC2)ccc1F)c1ccccc1	none (no result: HCV core dimer, NS3 helicase inh, GPR7 antag, FID counter)
COc1cccc(CN2CCC(N(CCc3ccccc3)Cc3ccccc3)CC2)c1OC	GPR7 antag 23.2 | GPR7 antag conf 35.0 | MCHR1 antagonist 40.5
CC(C)c1ccccc1NC(=O)Cn1c(-c2ccccc2Cl)nc2ccccc21	GPR7 antag 23 | GPR7 antag conf inactive | MCHR1 antagonist inactive
CCCCN(C(C)=O)C1CC(=O)N(c2ccc(OCCC)cc2)C1=O (centres undefined)	none
CC(=O)Nc1ccc2cc3ccc(NC(C)=O)cc3nc2c1	GPR7 antag 15, FID counter 56 | GPR7 antag conf inactive | MCHR1 antagonist inactive
C[C@@H](NC(=O)[C@@H]1Cc2ccccc2CN1)C(=O)Nc1ccc2c(c1)OCO2	none
NC1=CC(=O)c2cccc3cccc1c23	none (no result: DAGLB inhibitor)
CCOc1cc(S(=O)(=O)N2CCCCC2)ccc1Cl	GPR7 antag 25.3 | GPR7 antag conf inactive | MCHR1 antagonist 28.3
Cc1ccc(C(CC(=O)N2CCNCC2)c2ccccc2)c(O)c1C (centres undefined)	GPR7 antag 33.2 | GPR7 antag conf inactive | MCHR1 antagonist inactive
Cc1cc(C(=O)N2CCCC(CO)(Cc3ccc(F)cc3F)C2)nn1C (centres undefined)	none (no result: GRK2 aptamer HTS, HCV core dimer, NS3 helicase inh, GPR7 antag, FID counter)
C[C@@H]1CCCCO[C@@H](CN(C)S(=O)(=O)c2ccccc2)[C@@H](C)CN([C@H](C)CO)C(=O)c2cc(N(C)C)ccc2O1	none (no result: GRK2 aptamer HTS, HCV core dimer, NS3 helicase inh, GPR7 antag, FID counter)
Cc1cc(C)nc(/N=C(\N)Nc2ccc(CC(=O)OC(C)C)cc2)n1	GPR7 antag 97 | GPR7 antag conf 95 | MCHR1 antagonist 97
Cc1ccc(Nc2nc(N)[nH]c(=O)c2N=O)cc1	none
O=C(Nc1ccc(C(=O)NCCCN2CCN(c3ccc(F)cc3)CC2)cc1)C1=CSCCO1	GPR7 antag 36 | GPR7 antag conf 56 | MCHR1 antagonist 74
CC1Sc2ccc(S(=O)(=O)N3CCC(C(=O)Nc4ccc(Cl)cc4)CC3)cc2NC1=O (centres undefined)	GPR7 antag 60.7 | GPR7 antag conf 68.1 | MCHR1 antagonist 70.0
COC(=O)CC1(C(=O)OC)Oc2ccc(Br)cc2C(=O)N1c1cccc(Cl)c1Cl (centres undefined)	GPR7 antag 30 | GPR7 antag conf 32 | MCHR1 antagonist 53
COc1ccc(NC(=O)Nc2cccc([N+](=O)[O-])c2)cc1Cl	GPR7 antag 34.7 | GPR7 antag conf 37.8 | MCHR1 antagonist 59.4
O=C(NNC(=O)c1ccc(Oc2ccc(C3SCCS3)cc2)o1)c1ccc(Cl)cc1	none
CC1CC(C)CN(CCCNC(=O)c2ccc3c(c2)N(Cc2ccccc2)C(=O)c2ccccc2S3=O)C1 (centres undefined)	GPR7 antag 35.2 | GPR7 antag conf inactive | MCHR1 antagonist inactive
N#CC(c1ccc(Cl)cc1)c1ccc2c(C(F)(F)F)cc(C(F)(F)F)nc2n1 (centres undefined)	GPR7 antag 33.2 | GPR7 antag conf 58.5 | MCHR1 antagonist 50.5
Cc1ccc(C(=O)NCCc2ccc(S(N)(=O)=O)cc2)cc1[N+](=O)[O-]	none
CN(C(=O)/C=C/c1ccc([N+](=O)[O-])s1)c1ccccc1	GPR7 antag 25 | GPR7 antag conf inactive | MCHR1 antagonist inactive
COc1ccc(OC)c(S(=O)(=O)Nc2ccc(-c3ccc4nncn4n3)cc2)c1	none (no result: NS3 helicase inh, GPR7 antag, FID counter)
CCN(CC)CCCCCC(=O)Nc1ccccc1C(=O)Nc1ccccc1	none
COc1ccc(N(C)S(=O)(=O)c2cccc(C(=O)NC3CCCC3)c2)cc1	GPR7 antag 39 | GPR7 antag conf 43 | MCHR1 antagonist 24
N=c1c2c(-c3ccccc3)c(-c3ccccc3)n(Cc3ccco3)c2ncn1Cc1ccco1	GPR7 antag 37 | GPR7 antag conf 79 | MCHR1 antagonist 100
CCN(CC)CCCNc1ccc(-c2nnc(-c3ccc(OCC(C)C)cc3)o2)cn1	GPR7 antag 38 | GPR7 antag conf inactive | MCHR1 antagonist 48
C/C(CC1CC2=C(CC1(C)C)C(C)(C)CCC2)=N\NC(N)=S (centres undefined)	none
CS(=O)(=O)N(Cc1ccc(Cl)cc1)c1ccc(C(=O)N2CCN(c3ccccc3)CC2)cc1	GPR7 antag 21.3 | GPR7 antag conf 38.4 | MCHR1 antagonist 46.3
Clc1ccc(CN(Cc2ccc(Cl)cc2)c2nn[nH]n2)cc1	GPR7 antag 26 | GPR7 antag conf 25 | MCHR1 antagonist inactive
CC(c1ccccc1)N1C(=O)c2ccc(C(=O)Nc3ccc(Br)cc3C(=O)O)cc2C1=O (centres undefined)	none
Cc1ccc(S(=O)(=O)Oc2ccc(/C=C3\C(=N)N4N=C(S(C)(=O)=O)SC4=NC3=O)cc2)cc1	GPR7 antag 29.5 | GPR7 antag conf inactive | MCHR1 antagonist inactive
Cc1ccccc1/C=N/Nc1nc2ccccc2[nH]1	none
CS(=O)(=O)N(Cc1ccccc1)c1ccc(C(=O)N2CCN(c3cccc(Cl)c3)CC2)cc1	GPR7 antag 23.9 | GPR7 antag conf 36.4 | MCHR1 antagonist 70.0
Cn1cccc1CC(=O)N/N=C/c1cccc([N+](=O)[O-])c1	none
